Measurements from ChEMBL document CHEMBL4145607, “Tamarixetin Exhibits Anti-inflammatory Activity and Prevents Bacterial Sepsis by Increasing IL-10 Production” (J Nat Prod, 2018).
Calls of active or inactive are those of the source. The calls are words filed in the database; no cut-off is given here.

Assays:
[1] = system: Mus musculus; assay: Antiinflammatory activity in Balb/c mouse model of LPS-induced endotoxemia assessed as increase in survival rate at 1 mg/kg, ip pretreated for 1 hr followed by LPS-challenge measured over 72 hrs relative to control; assay type: functional
Method in brief: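 Female-unspecified BALB/c mice given compound i.p. 1 h before i.p. LPS (20 mg·kg−1); survival followed over 72 h.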

[2] = system: BMDC; assay: Inhibition of Escherichia coli DH5alpha infection-induced immune response in C57BL/6 mouse BMDC assessed as increase in IL10 secretion at 25 uM pretreated for 30 mins followed by Escherichia coli DH5alpha infection for 6 hrs by ELISA; assay type: functional, cell-based
Method in brief: (§1)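 C57BL/6 BMDCs received 25 μM compound and E. coli DH5α, 3 × 10^6 CFU·mL−1. Schedules were: compound 30 min before a 6 h infection; co-addition for 6 h; or compound for 30, 60, 90 or 120 min plus 6 h infection. Supernatant TNF-α, IL-6, IL-10 and IL-12p70 were measured by ELISA. At least three experiments in triplicate.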

[3] = system: Mus musculus; assay: Antiseptic activity in Balb/c mouse model of Escherichia coli K1 infection-induced sepsis assessed as reduction in serum TNFalpha level at 1 mg/kg, ip pretreated for 1 hr followed by Escherichia coli K1 infection measured after 2 hrs by ELISA; assay type: functional, organism-based
Method in brief: (§2)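 BALB/c mice received 1 mg·kg−1 i.p. 1 h before i.p. E. coli K1 RS218, 1 × 10^6 CFU per mouse. Serum was collected at 2 h, and TNF-α, IL-6 and IL-10 were quantified by sandwich ELISA. Means ± SEM.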

[4] = system: Mus musculus; assay: Antiseptic activity in Balb/c mouse model of Escherichia coli K1 infection-induced sepsis assessed as increase in survival rate at 1 mg/kg, ip pretreated for 1 hr followed by Escherichia coli K1 infection measured over 72 hrs relative to control; assay type: functional
Method in brief: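 BALB/c mice dosed i.p. 1 h before i.p. E. coli K1 strain RS218 (O18:K1:H7) challenge, 1 × 10^7 CFU per mouse, diluted in LB broth; n = 10; survival monitored over 72 h.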

[5] = system: BMDC; assay: Inhibition of Escherichia coli K1 infection-induced immune response in C57BL/6 mouse BMDC assessed as reduction in TNFalpha secretion at 25 uM pretreated for 60 to 120 mins followed by Escherichia coli K1 infection for 6 hrs by ELISA; assay type: functional, cell-based
Method in brief: (§3)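 BMDCs from C57BL/6 mice were given 25 μM compound and E. coli K1, […]. Timing was: compound 30 min before a 6 h infection; cotreatment for 6 h; or compound for 30–120 min with 6 h infection. Supernatant cytokines (TNF-α, IL-6, IL-10, IL-12p70) were measured by ELISA. At least three experiments in triplicate.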

[6] = system: BMDC; assay: Increase in microRNA155 expression in LPS-induced C57BL/6 mouse BMDC at 25 uM pretreated for 30 mins followed by LPS-challenge measured after 6 hrs by qRT-PCR analysis; assay type: functional, cell-based
Method in brief: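 Total RNA was extracted from BMDCs with TRIzol and reverse transcribed. miR-146a, miR-155 and miR-187 were quantified by real-time qPCR with gene-specific primers.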

[7] = system: BMDC; assay: Inhibition of LPS-induced immune response in C57BL/6 mouse BMDC assessed as reduction in IL-6 secretion at 25 uM treated 6 hrs post LPS-challenge measured after 30 mins by ELISA; assay type: functional, cell-based
Method in brief: (§4)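 Bone marrow DCs from 6-week-old female C57BL/6 mice, RBC-lysed, cultured in RPMI-1640/10% FBS with 10 ng/mL rmGM-CSF, 37 °C, 5% CO2. Cells given LPS 50 ng/mL for 6 h, then 25 μM compound added for 30, 60, 90 or 120 min. Supernatant TNF-α, IL-6, IL-10, IL-12p70 measured by sandwich ELISA. Mean ± SEM, compared with LPS-only DCs.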

[8] = system: BMDC; assay: Inhibition of LPS-induced immune response in C57BL/6 mouse BMDC assessed as reduction in TNFalpha secretion at 25 uM treated 6 hrs post LPS-challenge measured after 30 mins by ELISA; assay type: functional, cell-based; method in brief: as §4
[9] = system: Mus musculus; assay: Antiinflammatory activity in Balb/c mouse model of LPS-induced endotoxemia assessed as reduction in IL6 level in lungs at 1 mg/kg, ip pretreated for 1 hr followed by LPS-challenge measured after 12 hrs by ELISA; assay type: functional, organism-based
Method in brief: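 BALB/c mice got 1 mg·kg−1 i.p. 1 h before i.p. LPS 10 mg·kg−1. After 12 h, TNF-α and IL-6 in lung lysates were measured by sandwich ELISA. Means ± SEM.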

[10] = system: BMDC; assay: Inhibition of Escherichia coli K1 infection-induced immune response in C57BL/6 mouse BMDC assessed as increase in IL10 secretion at 25 uM pretreated for 60 to 120 mins followed by Escherichia coli K1 infection for 6 hrs by ELISA; assay type: functional, cell-based; method in brief: as §3
[11] = system: BMDC; assay: Inhibition of LPS-induced immune response in C57BL/6 mouse BMDC assessed as reduction in IL-6 secretion up to 25 uM pretreated for 30 mins followed by LPS-challenge measured after 6 hrs by ELISA; assay type: functional, cell-based
Method in brief: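 Mouse BMDCs (female C57BL/6 bone marrow, GM-CSF-derived, ≥90% CD11c+ on day 7) pretreated 30 min with graded compound concentrations, then stimulated with LPS 50 ng/mL for 6 h. Supernatant TNF-α, IL-6, IL-10 and IL-12p70 quantified by sandwich ELISA. Mean ± SEM vs LPS-only cells; experiments repeated at least three times.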

[12] = system: BMDC; assay: Inhibition of Escherichia coli DH5alpha infection-induced immune response in C57BL/6 mouse BMDC assessed as reduction in IL-6 secretion at 25 uM pretreated for 60 to 120 mins followed by Escherichia coli DH5alpha infection for 6 hrs by ELISA; assay type: functional, cell-based; method in brief: as §1
[13] = molecular target: Mitogen-activated protein kinase 8 (Homo sapiens) (UniProt P45983); assay: Binding affinity to human C-terminal His6-tagged JNK1alpha1 (1 to 364 residues) expressed in Escherichia coli by tryptophan fluorescence quenching assay
Chain of Mitogen-activated protein kinase 8 (Homo sapiens) (P45983 whole entry, the tested form may be a part): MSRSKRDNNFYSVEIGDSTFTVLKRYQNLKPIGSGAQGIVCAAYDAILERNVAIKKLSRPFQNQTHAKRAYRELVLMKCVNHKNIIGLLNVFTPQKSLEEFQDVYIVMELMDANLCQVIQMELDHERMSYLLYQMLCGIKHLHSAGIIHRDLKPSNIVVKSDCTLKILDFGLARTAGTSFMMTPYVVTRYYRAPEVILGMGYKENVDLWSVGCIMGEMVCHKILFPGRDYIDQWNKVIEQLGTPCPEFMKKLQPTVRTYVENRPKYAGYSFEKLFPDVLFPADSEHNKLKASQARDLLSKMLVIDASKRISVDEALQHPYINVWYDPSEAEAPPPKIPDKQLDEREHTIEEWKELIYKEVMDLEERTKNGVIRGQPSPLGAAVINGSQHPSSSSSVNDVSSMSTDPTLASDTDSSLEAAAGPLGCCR
Method in brief: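 C-terminally His6-tagged human JNK1 (10 μM) was titrated with compound (0–100 μM; final protein:inhibitor 1:10) in 50 mM sodium phosphate, 100 mM NaCl, pH 8.0, at 25 °C. Tryptophan emission was recorded at 290–600 nm with excitation at 290 nm.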

[14] = system: BMDC; assay: Inhibition of LPS-induced immune response in C57BL/6 mouse BMDC assessed as increase in IL10 secretion at 25 uM treated 6 hrs post LPS-challenge measured after 60 to 120 mins by ELISA; assay type: functional, cell-based; method in brief: as §4
[15] = system: Mus musculus; assay: Antiinflammatory activity in Balb/c mouse model of LPS-induced endotoxemia assessed as increase in IL10 producing Tr1 population in splenocyte at 1 mg/kg, ip pretreated for 1 hr followed by LPS-challenge measured after 12 hrs by flow cytometric analysis; assay type: functional, organism-based
[16] = system: Mus musculus; assay: Antiseptic activity in Balb/c mouse model of Escherichia coli K1 infection-induced sepsis assessed as reduction in serum IL6 level at 1 mg/kg, ip pretreated for 1 hr followed by Escherichia coli K1 infection measured after 2 hrs by ELISA; assay type: functional, organism-based; method in brief: as §2
[17] = system: Mus musculus; assay: Antiinflammatory activity in Balb/c mouse model of LPS-induced endotoxemia assessed as increase in IL10 producing dendritic cells in splenocyte at 1 mg/kg, ip pretreated for 1 hr followed by LPS-challenge measured after 12 hrs by flow cytometric analysis; assay type: functional, organism-based

COc1ccc(-c2oc3cc(O)cc(O)c3c(=O)c2O)cc1O [TAMARIXETIN]
Activity [1]: 80%
inhibition [2]: Active
Activity [3]: Active
Activity [4]: 80%
inhibition [5]: inactive
Activity [6]: Active
inhibition [7]: Active
inhibition [8]: Active
Activity [9]: Active
inhibition [10]: inactive
inhibition [11]: Active
inhibition [12]: inactive
K [13]: 4.9 ×10⁵ /M
inhibition [14]: inactive
Activity [15]: Active
Activity [16]: Active
Activity [17]: Active
